Experimental data: BindingDB's records for doi:10.1021/jm00077a013 (Takeda Chemical Industries, 1994)

Target: T1, Endothelin-1 receptor (Sus scrofa, UniProt Q29010)
T1 sequence (Q29010 whole entry): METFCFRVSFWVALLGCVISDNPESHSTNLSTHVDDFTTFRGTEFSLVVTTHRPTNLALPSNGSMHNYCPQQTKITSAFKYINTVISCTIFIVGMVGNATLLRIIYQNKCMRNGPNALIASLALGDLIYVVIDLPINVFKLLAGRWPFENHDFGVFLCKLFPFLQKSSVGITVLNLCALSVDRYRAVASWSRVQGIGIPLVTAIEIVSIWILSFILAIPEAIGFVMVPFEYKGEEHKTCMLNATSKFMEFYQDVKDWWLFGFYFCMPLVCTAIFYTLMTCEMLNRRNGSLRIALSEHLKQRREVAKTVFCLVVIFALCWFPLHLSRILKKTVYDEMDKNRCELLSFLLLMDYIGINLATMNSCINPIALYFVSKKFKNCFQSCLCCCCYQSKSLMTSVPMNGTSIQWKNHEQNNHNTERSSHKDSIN
Test: Tested for the competitive binding versus [125I]- ET-1 determined in porcine cardiac ventricular membrane for Endothelin A receptor
How it was run: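 Membranes (porcine cardiac ventricle at 12 μg/mL for ETA; bovine cerebrum at 150 μg/mL for ETB) in pH 7.2 Tris/EGTA/Mg acetate/0.1% BSA buffer with protease inhibitors. Incubated with 100 pM [125I]ET-1 and varied compound for 1 h at 25 °C, then filtered and counted by gamma counter. IC50 given as mean ± SEM of ≥3 determinations.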

CC[C@H](C)[C@H](NC(=O)[C@H](CC1CCCCC1)NC(=O)[C@@H](NC(=O)[C@H](CC(C)C)NC(=O)[C@H](Cc1c[nH]cn1)NC(=O)[C@@H]1CSSC[C@H](N)C(=O)N[C@@H](CO)C(=O)N[C@H]2CSSC[C@H](NC(=O)[C@H](CCC(=O)O)NC(=O)[C@H](CCCCN)NC(=O)[C@H](CC(=O)O)NC(=O)[C@H](CCSC)NC(=O)[C@H](CC(C)C)NC(=O)[C@H](CO)NC(=O)[C@H](CO)NC2=O)C(=O)N[C@@H](C(C)C)C(=O)N[C@@H](Cc2ccc(O)cc2)C(=O)N[C@@H](Cc2ccccc2)C(=O)N1)[C@@H](C)O)C(=O)N[C@@H](Cc1c[nH]c2ccccc12)C(=O)O
IC50: 0.7 nM
